pEC50, pKi: −log10 of the molar value. Calls of active or inactive are those of the source. The calls are words filed in the database; no cut-off is given here.
Assays:
[1] = target: T1, Adenosine receptor A2b (Homo sapiens) (UniProt P29275); experiment: Agonist activity at human adenosine A2B receptor expressed in CHO cell membranes assessed as induction of cAMP accumulation at 1 uM by AlphaScreen assay relative to NECA; type: functional, cell-based
T1 sequence (whole entry): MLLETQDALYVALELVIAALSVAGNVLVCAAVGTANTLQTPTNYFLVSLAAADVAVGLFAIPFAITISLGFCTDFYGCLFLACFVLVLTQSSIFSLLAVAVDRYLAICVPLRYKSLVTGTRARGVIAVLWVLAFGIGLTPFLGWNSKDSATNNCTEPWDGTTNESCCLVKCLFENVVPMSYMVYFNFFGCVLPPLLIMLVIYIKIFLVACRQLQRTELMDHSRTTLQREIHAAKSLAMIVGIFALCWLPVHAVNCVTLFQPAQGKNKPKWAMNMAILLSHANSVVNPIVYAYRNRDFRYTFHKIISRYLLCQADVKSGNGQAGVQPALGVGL
In short: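 Whole adherent hA2B-transfected CHO cells (DMEM/F12, 10% FCS, G418), trypsin-detached, in HBSS with 5 mM HEPES, 0.5 mM Ro 20-1724, 0.1% BSA; test compound at 1 μM alone; cAMP by AlphaScreen; efficacy expressed relative to NECA 1 μM taken as 100%.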

Adenosine receptor A2b = target: T2, Adenosine receptor A2b (Homo sapiens, UniProt P29275); experiment: Agonist activity at human adenosine A2B receptor expressed in CHO cell membranes assessed as induction of cAMP accumulation by AlphaScreen assay; type: functional, cell-based
T2 sequence (P29275 whole entry): T1 sequence (whole entry)
In short: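 Intact hA2B-transfected CHO cells, trypsin-detached, stimulated in HBSS/5 mM HEPES/0.5 mM Ro 20-1724/0.1% BSA with compound alone at 1 nM–1 μM; cAMP read by AlphaScreen kit; EC50 from four separate assays each in triplicate, mean ± SEM.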

[2] = target: T3, Adenosine receptor A3 (Homo sapiens) (UniProt P0DMS8); experiment: Displacement of [125I]-ABMECA from human adenosine A3 receptor expressed in CHO cell membranes at 1 uM after 120 mins by scintillation counting analysis
T3 sequence (whole entry): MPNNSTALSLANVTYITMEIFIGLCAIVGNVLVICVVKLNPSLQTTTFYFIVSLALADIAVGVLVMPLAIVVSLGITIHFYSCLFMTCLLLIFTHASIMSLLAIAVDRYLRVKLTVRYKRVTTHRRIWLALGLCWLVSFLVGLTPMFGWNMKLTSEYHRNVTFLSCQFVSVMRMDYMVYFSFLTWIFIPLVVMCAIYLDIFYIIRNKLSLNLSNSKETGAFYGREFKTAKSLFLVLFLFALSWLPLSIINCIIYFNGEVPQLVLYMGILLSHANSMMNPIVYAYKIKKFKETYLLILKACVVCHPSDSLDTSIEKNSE
In short: (§1)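 Membranes of hA3-CHO cells, 50 µg protein/100 µl, incubated 120 min at 4°C with 0.5 nM [125I]AB-MECA in 50 mM Tris HCl pH 7.4, 10 mM MgCl2, 1 mM EDTA; 1 µM AB-MECA for nonspecific; filter separation, counted. Ki by Cheng–Prusoff, four assays in triplicate; I% at 1 μM.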

Adenosine receptor A1 = target: T4, Adenosine receptor A1 (Homo sapiens, UniProt P30542); experiment: Displacement of [3H]DPCPX from human adenosine A1 receptor expressed in CHO cell membranes after 90 mins by scintillation counting analysis
T4 sequence (P30542 whole entry): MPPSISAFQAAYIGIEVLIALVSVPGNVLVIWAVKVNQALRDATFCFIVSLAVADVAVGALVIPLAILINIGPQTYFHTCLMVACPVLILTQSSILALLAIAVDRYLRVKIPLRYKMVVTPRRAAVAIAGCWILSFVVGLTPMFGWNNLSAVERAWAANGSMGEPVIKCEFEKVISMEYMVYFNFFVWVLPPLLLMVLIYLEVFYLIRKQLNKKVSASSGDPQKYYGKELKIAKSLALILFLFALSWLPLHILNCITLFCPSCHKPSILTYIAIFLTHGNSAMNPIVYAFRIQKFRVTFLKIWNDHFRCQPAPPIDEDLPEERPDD
In short: (§2)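 Hypotonic-lysed (5 mM Tris HCl, 1 mM EDTA, pH 7.4), 40000 g pelleted hA1-CHO membranes, 50 µg protein/100 µl, with 1 nM [3H]DPCPX, 90 min, 25°C, 50 mM Tris HCl pH 7.4; nonspecific with 1 µM DPCPX; GF/B filtration, scintillation. Ki via Cheng–Prusoff, four assays in triplicate; I% at 1 μM.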

Adenosine receptor A2a [3] = target: T5, Adenosine receptor A2a (Homo sapiens, UniProt P29274); experiment: Displacement of [3H]-ZM241385 from human adenosine A2A receptor expressed in CHO cell membranes at 1 uM after 60 mins by scintillation counting analysis
[4] = target: T6, Adenosine receptor A1 (Homo sapiens) (UniProt P30542); experiment: Displacement of [3H]DPCPX from human adenosine A1 receptor expressed in CHO cell membranes at 1 uM after 90 mins by scintillation counting analysis; in short: as §2
T6 sequence (whole entry): T4 sequence (P30542 whole entry)

[5] = target: T1, Adenosine receptor A2b (Homo sapiens); experiment: Antagonist activity at human adenosine A2B receptor expressed in CHO cell membranes assessed as inhibition of NECA-stimulated cAMP accumulation at 1 uM by AlphaScreen assay; type: functional, cell-based
In short: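 hA2B-transfected CHO cells in HBSS, 5 mM HEPES, 0.5 mM Ro 20-1724, 0.1% BSA; compound at 1 μM given with NECA 100 nM; cAMP production measured by AlphaScreen.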

Adenosine receptor A2a [6] = target: T5, Adenosine receptor A2a; experiment: Displacement of [3H]-ZM241385 from human adenosine A2A receptor expressed in CHO cell membranes after 60 mins by scintillation counting analysis
Adenosine receptor A3 = target: T7, Adenosine receptor A3 (Homo sapiens, UniProt P0DMS8); experiment: Displacement of [125I]-ABMECA from human adenosine A3 receptor expressed in CHO cell membranes after 120 mins by scintillation counting analysis; in short: as §1
T7 sequence (P0DMS8 whole entry): T3 sequence (whole entry)

T5 sequence (P29274 whole entry): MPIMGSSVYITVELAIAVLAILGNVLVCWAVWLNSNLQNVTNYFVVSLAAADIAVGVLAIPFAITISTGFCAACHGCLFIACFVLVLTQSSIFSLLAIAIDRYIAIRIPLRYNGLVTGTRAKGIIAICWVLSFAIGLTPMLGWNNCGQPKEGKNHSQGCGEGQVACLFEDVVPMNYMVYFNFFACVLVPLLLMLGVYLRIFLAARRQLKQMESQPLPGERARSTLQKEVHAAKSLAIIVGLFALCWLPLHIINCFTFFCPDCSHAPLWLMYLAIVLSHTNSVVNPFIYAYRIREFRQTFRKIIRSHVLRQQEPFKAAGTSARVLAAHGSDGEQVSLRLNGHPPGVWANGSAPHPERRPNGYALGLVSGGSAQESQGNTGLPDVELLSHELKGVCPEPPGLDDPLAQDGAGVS

Row | Compound | Efficacy [1] [%] | pEC50 (Adenosine receptor A2b) | inhibition [2] [%] | pKi (Adenosine receptor A1) | inhibition (Adenosine receptor A2a [3]) [%] | inhibition [4] [%] | inhibition [5] | pKi (Adenosine receptor A2a [6]) | pKi (Adenosine receptor A3)
1 | N#Cc1c(N)nc(SCc2ccn[nH]2)c(C#N)c1-c1ccc(OCC2CC2)cc1 | 48 | 7.08 | 6 | 6.26 | 2 |  |  |  | 
2 | COC(=O)CSc1nc(N)c(C#N)c(-c2ccc(OCC3CC3)cc2)c1C#N | 1 |  | 1 |  | 1 | 23 | inactive |  | 
3 | CCOc1ccc(-c2c(C#N)c(N)nc(SCC(N)=O)c2C#N)cc1 | 66 | 7.42 | 20 | 6.46 | 1 |  |  |  | 
4 | N#Cc1c(N)nc(SCC2=NCCN2)c(C#N)c1-c1ccc(OCC2CC2)cc1 | 7 |  | 6 | 6.32 | 14 |  | inactive |  | 
5 | N#Cc1c(N)nc(SCc2cccnc2)c(C#N)c1-c1ccc(OCC2CC2)cc1 | 1 |  | 19 | 7.17 |  |  |  | 6.37 | 
6 | N#Cc1c(N)nc(SCC(=O)NCO)c(C#N)c1-c1ccc(OCC2CC2)cc1 | 57 | 6.74 | 8 |  | 1 | 10 |  |  | 
7 | C=CCOc1ccc(-c2c(C#N)c(N)nc(SCC(N)=O)c2C#N)cc1 | 11 |  |  | 6.49 | 18 |  |  |  | 6.35
8 | N#Cc1c(N)nc(SCn2cncn2)c(C#N)c1-c1ccc(OCC2CC2)cc1 | 1 |  | 1 |  | 1 | 12 | inactive |  | 
9 | CCOc1ccc(-c2c(C#N)c(N)nc(SCc3ccn[nH]3)c2C#N)cc1 | 34 | 6.48 | 18 | 7.68 | 4 |  |  |  | 
10 | N#Cc1c(N)nc2sc(C(N)=O)c(N)c2c1-c1ccc(OCC2CC2)cc1 | 1 |  | 13 |  | 3 | 19 |  |  | 
11 | CNC(=O)CSc1nc(N)c(C#N)c(-c2ccc(OCC3CC3)cc2)c1C#N | 63 | 7.03 | 3 |  | 1 | 14 |  |  | 
12 | N#Cc1c(N)nc(SCc2ncn[nH]2)c(C#N)c1-c1ccc(OCC2CC2)cc1 | 50 | 7.29 | 1 | 6.47 | 1 |  |  |  | 
13 | C=CCOc1ccc(-c2c(C#N)c(N)nc(SCc3ccn[nH]3)c2C#N)cc1 | 7 |  | 13 | 7.36 | 8 |  | inactive |  | 
14 | N#Cc1c(N)nc(SCC(N)=O)c(C#N)c1-c1ccc(OCC2CC2)cc1 | 100 | 7.51 | 8 |  | 2 | 31 |  |  | 
15 | C=C(C)COc1ccc(-c2c(C#N)c(N)nc(SCC(N)=O)c2C#N)cc1 | 2 |  | 4 | 6.06 | 31 |  |  |  | 
16 | N#Cc1c(N)nc(SCC(N)=O)c(C#N)c1-c1ccc(OCC2CCC2)cc1 | 5 |  | 1 |  | 5 | 1 | inactive |  | 
17 | N#Cc1c(N)nc(SCC(=O)NO)c(C#N)c1-c1ccc(OCC2CC2)cc1 | 20 |  | 31 | 6.27 | 1 |  |  |  | 
18 | N#Cc1c(N)nc(SCc2cccc(C(N)=O)c2)c(C#N)c1-c1ccc(OCC2CC2)cc1 | 69 | 7.90 | 1 | 7.08 | 25 |  |  |  | 
19 | N#Cc1c(N)nc(SCc2cnc[nH]2)c(C#N)c1-c1ccc(OCC2CC2)cc1 | 50 | 6.86 | 1 |  | 7 | 1 |  |  | 
20 | N#Cc1c(N)nc(SCc2nnn[nH]2)c(C#N)c1-c1ccc(OCC2CC2)cc1 | 25 |  | 1 |  | 1 | 3 | inactive |  | 
21 | CC(C)COc1ccc(-c2c(C#N)c(N)nc(SCC(N)=O)c2C#N)cc1 | 1 |  | 9 | 6.22 |  |  |  | 6.51 | 
22 | COC(=O)c1cccc(CSc2nc(N)c(C#N)c(-c3ccc(OCC4CC4)cc3)c2C#N)c1 | 27 | 6.46 | 4 | 7.18 | 1 |  |  |  | 
23 | N#Cc1c(N)nc(SCc2csc(N)n2)c(C#N)c1-c1ccc(OCC2CC2)cc1 | 17 |  | 1 | 6.85 | 1 |  | inactive |  | 
24 | N#Cc1c(N)nc(SCc2nc3ccccc3[nH]2)c(C#N)c1-c1ccc(OCC2CC2)cc1 | 12 |  | 1 |  | 6 | 21 | inactive |  | 

— ChEMBL document CHEMBL4196073, “The aminopyridine-3,5-dicarbonitrile core for the design of new non-nucleoside-like agonists of the human adenosine A2B receptor” (Eur J Med Chem, 2018)
